Measurements from ChEMBL document CHEMBL1671784 (J Med Chem, 2011).
Active and inactive are the calls of the source.

Tests used:
[1] = target: Mu-type opioid receptor (Rattus norvegicus, UniProt P33535); assay: Displacement of [3H]DAMGO from mu opioid receptor in Sprague-Dawley rat brain membrane by liquid scintillation counting; format: cell membranes
[2] = target: Kappa-type opioid receptor (Cavia porcellus, UniProt P41144); assay: Displacement of [3H][Ile5,6]deltorphin 2 from delta opioid receptor in Sprague-Dawley rat brain membrane by liquid scintillation counting; format: cell membranes
Kappa-type opioid receptor, sequence (P41144 whole entry): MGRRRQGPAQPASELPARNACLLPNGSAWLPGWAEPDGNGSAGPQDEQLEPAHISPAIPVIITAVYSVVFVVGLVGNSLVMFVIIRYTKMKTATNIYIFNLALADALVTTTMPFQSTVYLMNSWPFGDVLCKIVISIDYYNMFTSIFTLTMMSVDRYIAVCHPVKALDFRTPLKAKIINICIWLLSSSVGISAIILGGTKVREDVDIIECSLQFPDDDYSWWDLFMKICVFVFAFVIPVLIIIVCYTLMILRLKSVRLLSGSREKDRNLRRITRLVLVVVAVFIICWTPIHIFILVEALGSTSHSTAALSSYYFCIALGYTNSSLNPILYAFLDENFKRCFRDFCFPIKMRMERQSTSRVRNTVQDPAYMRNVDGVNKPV

[3] = Displacement of [3H]U69593 from kappa opioid receptor in guinea pig brain membrane by liquid scintillation counting; format: cell membranes, Cavia porcellus
[4] = system: Rattus norvegicus; assay: Antinociceptive activity in sc dosed Sprague-Dawley rat assessed as thermal-stimulus induced tail flick latency after 0.5 hrs; format: functional
[5] = system: Rattus norvegicus; assay: Antinociceptive activity in sc dosed Sprague-Dawley rat assessed as thermal-stimulus induced tail flick latency after 1 hrs; format: functional
[6] = system: Rattus norvegicus; assay: Antinociceptive activity in sc dosed Sprague-Dawley rat assessed as thermal-stimulus induced tail flick latency after 2 hrs; format: functional
[7] = system: Rattus norvegicus; assay: Antinociceptive activity in sc dosed Sprague-Dawley rat assessed as thermal-stimulus induced tail flick latency after 3 hrs; format: functional
[8] = system: Rattus norvegicus; assay: Antinociceptive activity in sc dosed Sprague-Dawley rat assessed as thermal-stimulus induced tail flick latency relative to morphine; format: functional
[9] = system: Rattus norvegicus; assay: Antinociceptive activity in Sprague-Dawley rat inflammatory model assessed as paw withdrawal latency at 170 nmol/kg, sc administered post carrageenan challenge; format: functional, organism-based
Procedure, shortened: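 Male Sprague-Dawley rats (250 g), unanesthetized; unilateral inflammation from 100 μL 1% carrageenan into the right hindpaw plantar surface. At 3 h post-carrageenan, compound given sc in 0.9% saline (100 μL); saline controls; 4–7 rats per group. Randall–Selitto paw pressure (blunt wedge piston, 48 g/s, 20 s cutoff) applied to the dorsal paw. Response is % change in withdrawal latency from the 3 h pre-drug value.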

[10] = species: Rattus norvegicus; conditions: Sprague-Dawley, at 426 nmol/kg
[11] = species: Rattus norvegicus; conditions: Sprague-Dawley, at 426 nmol/kg; remark: listed apart in the source
[12] = system: Rattus norvegicus; assay: Antinociceptive activity in Sprague-Dawley rat inflammatory model assessed as paw withdrawal latency at 183 nmol/kg, sc administered post carrageenan challenge; format: functional, organism-based

Mu-type opioid receptor, sequence (P33535 whole entry): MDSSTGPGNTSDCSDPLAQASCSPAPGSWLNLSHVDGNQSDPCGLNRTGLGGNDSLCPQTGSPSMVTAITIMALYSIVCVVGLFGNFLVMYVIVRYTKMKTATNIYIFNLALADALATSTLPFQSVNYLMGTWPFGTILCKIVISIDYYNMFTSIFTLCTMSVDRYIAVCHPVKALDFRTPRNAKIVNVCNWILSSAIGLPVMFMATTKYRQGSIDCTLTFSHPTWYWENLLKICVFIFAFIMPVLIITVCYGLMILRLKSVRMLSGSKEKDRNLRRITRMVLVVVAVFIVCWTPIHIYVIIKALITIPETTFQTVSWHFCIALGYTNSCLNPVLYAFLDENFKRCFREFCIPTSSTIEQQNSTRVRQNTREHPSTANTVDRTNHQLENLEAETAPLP

Structure (SMILES) | Ki [1] | Ki [2] | Ki [3] | ED50 [4] | ED50 [5] | ED50 [6] | ED50 [7] | fold change (FC) [8] | Activity [9] | inhibition [10] | inhibition [11] | Activity [12]
CN1CC[C@]23c4c5ccc(O)c4O[C@H]2[C@H](NCC(=O)OC(C)(C)C)CC[C@@]3(OCCCc2ccccc2)[C@H]1C5 | 1.03 nM | 2.02 nM | 0.92 nM | 0.164 µmol/kg | 0.0923 µmol/kg | 0.124 µmol/kg | 0.189 µmol/kg | 66 |  |  |  | 
CO[C@@]12CC[C@H](NCC(=O)O)[C@@H]3Oc4c(O)ccc5c4[C@@]31CCN(C)[C@@H]2C5 |  |  |  | 0.137 µmol/kg | 0.0585 µmol/kg | 0.143 µmol/kg | 0.437 µmol/kg |  |  |  |  | 
CC(C)(C)OC(=O)CN[C@@H]1CC[C@@]2(OCCCc3ccccc3)[C@H]3Cc4ccc(O)c5c4[C@@]2(CCN3CC2CC2)[C@H]1O5 | 1.01 nM | 1.77 nM | 0.4 nM | 0.0338 µmol/kg | 0.0268 µmol/kg | 0.0344 µmol/kg | 0.056 µmol/kg |  |  |  |  | 
CN1CC[C@]23c4c5ccc(O)c4O[C@@]2(C)C(=O)CC[C@@]3(OCCCc2ccccc2)[C@H]1C5 |  | 0.54 nM | 0.14 nM |  |  |  |  |  |  |  |  | 
CN1CC[C@]23c4c5ccc(O)c4O[C@H]2[C@H](NCC(=O)O)CC[C@@]3(OCCCc2ccccc2)[C@H]1C5 |  |  |  |  |  |  |  |  | Active |  |  | 
C=CC[N+]1(C)CC[C@]23c4c5ccc(O)c4O[C@H]2C(=O)CC[C@@]3(O)[C@H]1C5 (stereo partly drawn) |  |  |  |  |  |  |  |  |  | Active | Active | 
CC(C)(C)OC(=O)CN[C@H]1CC[C@@]2(OCCCc3ccccc3)[C@H]3Cc4ccc(O)c5c4[C@@]2(CCN3CC2CC2)[C@H]1O5 | 1.38 nM | 1.49 nM | 1.11 nM | 0.365 µmol/kg | 0.348 µmol/kg | 0.363 µmol/kg | 0.427 µmol/kg | 17 |  |  |  | 
Cl.Cl.O=C(O)CN[C@H]1CC[C@@]2(OCCCc3ccccc3)[C@H]3Cc4ccc(O)c5c4[C@@]2(CCN3CC2CC2)[C@H]1O5 | 0.27 nM | 0.64 nM | 0.33 nM | 1.39 µmol/kg | 0.349 µmol/kg | 0.433 µmol/kg | 0.543 µmol/kg | 17 |  |  |  | 
CN1CC[C@]23c4c5ccc(O)c4O[C@H]2[C@@H](O)C=C[C@H]3[C@H]1C5 [MORPHINE] |  |  |  | 6.05 µmol/kg | 7.63 µmol/kg | 13.3 µmol/kg |  |  |  |  |  | 
CO[C@@]12CC[C@@H](NCC(=O)O)[C@@H]3Oc4c(O)ccc5c4[C@@]31CCN(C)[C@@H]2C5 |  |  |  | 0.0508 µmol/kg | 0.029 µmol/kg | 0.0433 µmol/kg |  |  |  |  |  | Active
CN1CC[C@]23c4c5ccc(O)c4O[C@H]2[C@@H](NCC(=O)OC(C)(C)C)CC[C@@]3(OCCCc2ccccc2)[C@H]1C5 | 1.4 nM | 1.26 nM | 1.01 nM | 0.0635 µmol/kg | 0.0583 µmol/kg | 0.084 µmol/kg | 0.148 µmol/kg | 104 |  |  |  | 
CN1CC[C@]23c4c5ccc(O)c4O[C@H]2[C@@H](NCC(=O)O)CC[C@@]3(OCCCc2ccccc2)[C@H]1C5 |  |  |  |  |  |  |  |  | Active |  |  | 
Cl.Cl.O=C(O)CN[C@@H]1CC[C@@]2(OCCCc3ccccc3)[C@H]3Cc4ccc(O)c5c4[C@@]2(CCN3CC2CC2)[C@H]1O5 | 0.2 nM | 0.65 nM | 0.35 nM | 1.56 µmol/kg | 0.183 µmol/kg | 0.147 µmol/kg |  | 41 |  |  |  | 
